From PubChem BioAssay AID504382 (The Scripps Research Institute Molecular Screening Center, 2011)
About 460 (18%) of roughly 2,500 compounds were called active.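 Rule for the calls: active = mean activation above a cutoff of low control average plus 3 SD from the earlier screen (cut at about 12% in these data); inactive = the rest.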 Not all results are given here.

Assay: IANBD-channel fluorescence artefacts in buffer – biochemical, artefact control for cardiac RTF calcium sensitizer project, confirmation (AID 504382)
Settings: IANBD fluorescence interference counterscreen, EC20 Ca2+, at 7.2 µM, active compounds read high, scaled: EC20 calcium 0, EC100 calcium 100
Outline: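 Medium: MOPS buffer, 190 mM, with KCl, MgCl2, EGTA, NTA, DTT, pH 7.20; Dosing: one dose of 7.2 µM, 0.7% DMSO; Probe or stimulus: calcium at EC20 level, 0.472 mM final; Incubation: 15 min, 25 °C; Evaluation: compound fluorescence interference relative to control well signal range; Signal: fluorescence, 480/540 nm.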

| SMILES | fluorescence artifact activation |
| --- | --- |
| Cc1ccnc(NC(=O)c2ccc(Br)s2)c1 | 0.08% (inactive) |
| CN1CCS/C1=C/C=C1/SC(=S)N(Cc2ccccc2)C1=O | -0.03% (inactive) |
| CC(=O)OCC[N+](C)(C)C | 13.6% (active) |
| Cc1cc(C)n2nc3nc4c(cc3c2n1)CCCC4 | 28.7% (active) |
| CCCN(CCC)C(=O)C1c2ccccc2Oc2ccccc21 | 3.9% (inactive) |
| CCn1c(O)c(/C=N/N=C/c2ccc(OC)cc2)c2cc(C3=NNC(=O)CC3)ccc21 | 5.84% (inactive) |
| CCOc1ccc(NC(=S)c2ccncc2)cc1 | 0.07% (inactive) |
| C=CCOc1ccc(C2C(C(=O)c3cccs3)=C(O)C(=O)N2c2nnc(C)s2)cc1 (stereo unspecified) | 0.1% (inactive) |
| COc1c(Cl)ccc(Cl)c1C(=O)NCc1ccco1 | 0.03% (inactive) |
| C/C(Cn1cnc([N+](=O)[O-])n1)=N\NC(=O)c1cccc(F)c1 | 0.05% (inactive) |
| Cc1ccc(S(=O)(=O)Nc2nc3ccccc3nc2NCc2ccco2)cc1 | 2.57% (inactive) |
| CC(=O)NCC(O)c1ccc([N+](=O)[O-])cc1 (stereo unspecified) | -0.01% (inactive) |
| CC(C)NC(=O)C1CCCN(c2nnc(-n3cccc3)s2)C1 (stereo unspecified) | 316% (active) |
| CSC(=NCc1ccco1)NC#N | 0.12% (inactive) |
| C[C@@H]1C=C(C(=O)N2CCOCC2)O[C@H](OCc2ccc(CO)cc2)C1 | 0.97% (inactive) |
| C=CCn1c(C)c(/C=C/c2cc[n+](C)cc2)c2ccccc21 | 8.02% (inactive) |
| CCC(=O)Nc1ccc(NC(=S)NC(=O)c2oc3ccccc3c2C)cc1 | 0.25% (inactive) |
| N#CCCN(C(=O)c1ccco1)c1ccccc1 | 1610% (active) |
| O=C(CSC1=NS(=O)(=O)c2ccccc2N1)N1CCCCC1 | 1.61% (inactive) |
| C=CCn1c(C)c(C(C)=O)c(N2CCN(c3ccccc3)CC2)nc1=S | 28.9% (active) |
| O=C(COC(=O)C1CCCCC1)Nc1ccc([N+](=O)[O-])cc1 | 28.8% (active) |
| Cn1cnnc1Sc1nc2ccccc2nc1NS(=O)(=O)c1ccccc1 | 4.87% (inactive) |
| CCCNC(=O)Cn1c(=O)/c(=C\c2ccc(-c3ccc([N+](=O)[O-])cc3)o2)s/c1=C\C(=O)C(C)(C)C | 8.2% (inactive) |
| NC(=S)Nc1c(Cl)cccc1Cl | -0.03% (inactive) |

| SMILES | fluorescence artifact activation |
| --- | --- |
| CC1CC1c1ccc(/C=C(\C#N)C(=O)Nc2ccc(Cl)cc2Cl)o1 (stereo unspecified) | 5.23% (inactive) |
| O=[N+]([O-])c1ccc(N(c2ccccc2)c2ccccc2)cc1 | 2.48% (inactive) |
| Cc1ccccc1-n1nnnc1SCC(C)C | 32.8% (active) |
| COc1ccc(/C=N/NC(=O)c2cccc([N+](=O)[O-])c2)cc1O | 0.08% (inactive) |
| OCC[n+]1ccc(/C=C/c2c[nH]c3ccccc23)cc1 | 0% (inactive) |
| COc1ccc(OC)c(/C=C2\N=C(c3ccccc3)OC2=O)c1 | 8.78% (inactive) |
| Cc1cc(C=C2C(=O)c3ccccc3C2=O)c(C)n1-c1ccc(Cl)cc1 | -0.07% (inactive) |
| COc1ccccc1NS(=O)(=O)c1cc(NC(=O)CCNC(C)=O)ccc1N1CCCCC1 | 0.74% (inactive) |
| CCCCOc1ccc(C2OC34CCCCC3C(C#N)(C#N)C2(C#N)C(=N)O4)cc1 (stereo unspecified) | 0.1% (inactive) |
| CCOC(=O)c1c(C)oc2c1c(C=NCCO)c(O)c1ccccc12 | 0.07% (inactive) |
| COc1ccc(Cc2n[nH]c(=O)c3ccccc23)cc1OC | 0.32% (inactive) |
| C=CCN1C(=O)C(Cc2cccc(Cl)c2)S/C1=N/N=C/c1ccco1 (stereo unspecified) | 0.07% (inactive) |
| Fc1ccc(-c2nnc(-c3ccc(Cl)cc3Cl)o2)cc1 | 12.9% (active) |
| COc1ccc2nc3ccccc3nc2c1NC(=O)c1ccc(Br)cc1 | 59.2% (active) |
| O=C1C=C(NCc2ccco2)CC(c2ccc(Cl)cc2)C1 (stereo unspecified) | 0.31% (inactive) |
| COc1cccc(C2C=C(c3ccc(Br)s3)Nc3ncnn32)c1OC (stereo unspecified) | -0.01% (inactive) |
| C=CCOc1ccc(C2OC34CCCCC3C(C#N)(C#N)C2(C#N)C(=N)O4)cc1 (stereo unspecified) | 0.84% (inactive) |
| O=C(/C=C/c1cn(CC(O)CN2CCCCC2)c2ccccc12)c1cccs1 (stereo unspecified) | 14.5% (active) |
| Cc1cc(=O)c2c([nH]1)c(C)cc1[nH]c(C)c(C)c12 | 0.09% (inactive) |
| c1ccc(Cn2c(-c3ccccc3)nc3nc4ccccc4nc32)cc1 | 6.17% (inactive) |
| Cn1nnc(NC(=S)NC(=O)/C=C/c2ccco2)n1 | 0.78% (inactive) |
| C#CCN1c2ccccc2Sc2cccnc21 | 0.15% (inactive) |
| COc1cccc2c1C(=O)c1c(O)c3c(c(O)c1C2=O)C[C@@](O)(C(=O)CO)C[C@@H]3O[C@H]1C[C@H](N)[C@H](O)[C@H](C)O1 | -0.07% (inactive) |
| CCc1cc[n+](-c2nc3ccccc3nc2[N-]S(=O)(=O)c2ccc(Br)s2)cc1 | -0.02% (inactive) |

| SMILES | fluorescence artifact activation |
| --- | --- |
| Brc1ccc(-c2cn3nc4c(nc3n2)CCCC4)cc1 | 3.81% (inactive) |
| O=C(N/N=C/c1ccc([N+](=O)[O-])cc1)c1cc(-c2ccc3c(c2)OCO3)n[nH]1 | 0.03% (inactive) |
| COc1ccc(/C(O)=C2\C(=O)C(=O)N(Cc3ccco3)C2c2cc(OC)ccc2OC)cc1 (stereo unspecified) | 0.4% (inactive) |
| COc1ccc(C(=O)NCC(=O)N2CCN(C(=O)c3ccco3)CC2)cc1OC | 23.6% (active) |
| CSc1ccc(C2NC(=O)c3c(sc4c3CCN(C)C4)N2)cc1 (stereo unspecified) | 4.52% (inactive) |
| COc1ccc(-n2nc3c(N4CCC(C(=O)N5CCC(C)CC5)CC4)nnc(C)c3c2C)cc1 | 0.01% (inactive) |
| CC(C)Sc1nc2ccc(Br)cc2[nH]1 | 10.8% (inactive) |
| Cc1ccccc1C(=O)NCCCc1ccccc1 | 0.02% (inactive) |
| Cc1ccc(NC(=O)CN(C)c2ccc(S(=O)(=O)N3CCCC3)cn2)cc1 | 18.6% (active) |
| CCN1C(=O)/C(=C/N2CCc3ccccc32)SC1=S | 12.6% (active) |
| CCN(c1ccc(N=Cc2c(O)n(Cc3ccc(OC)cc3)c(=O)c3ccccc23)cc1)C(C)C | 2.13% (inactive) |
| O=C(O)c1ccccc1-c1ccc(/C=C/c2cc(C(F)(F)F)[nH]c(=O)n2)o1 | 0.16% (inactive) |
| Brc1ccc(C2=CC(c3ccco3)n3ncnc3N2)cc1 (stereo unspecified) | 0.04% (inactive) |
| CC1(c2ccc(OC(F)F)cc2)NC(=O)N(CC(=O)Nc2ccc(F)cc2)C1=O (stereo unspecified) | 0% (inactive) |
| CN(C)c1ccc(/C=C2\Oc3ccc(C#Cc4cccc(N)c4)cc3C2=O)cc1 | 0.09% (inactive) |
| O=C(NCc1cccc(F)c1)c1cccc2c1C(=O)c1ccc(N3CCCC3)cc1S2(=O)=O | -0.02% (inactive) |
| COC(=O)Cc1ccc(NC(=S)NCCCN2CCOCC2)cc1 | -0.02% (inactive) |
| O=C(COC(=O)c1ccc(O)cc1)Nc1ccc2c(c1)OCCO2 | 13.1% (active) |
| CC(C)Oc1ccc(/C(O)=C2/C(=O)C(=O)N(CCN3CCNCC3)C2c2cccc([N+](=O)[O-])c2)cc1 (stereo unspecified) | 1.8% (inactive) |
| O=C(NN=Cc1c(O)ccc2ccccc12)c1ccncc1 | -0.04% (inactive) |
| CCOC(=O)/C(=C/C=C1\Sc2cc(C)c(C)cc2N1CC)C(C)=O | 0.02% (inactive) |
| COc1ccc(/C=C2\CC/C(=C\c3ccc(OC)cc3OC)C2=O)c(OC)c1 | 9.84% (inactive) |
| O=C(CNCc1cccs1)Nc1cc(S(=O)(=O)N2CCCC2)ccc1Cl | 4.18% (inactive) |
| O=C1c2c(O)cc(O)cc2O[C@@]12c1c(cc(O)c3c1O[C@H](c1ccc(O)cc1)[C@@H](O)C3)O[C@@H]2c1ccc(O)cc1 | 0% (inactive) |

| SMILES | fluorescence artifact activation |
| --- | --- |
| CCC(CC)NC(=O)Nc1ccccc1C | 0.09% (inactive) |
| Cc1cccc(NC(=S)Nc2ccc(N3CCOCC3)cc2)c1C | 0.78% (inactive) |
| O=C(Nc1cc2c3c(c1)CC(=O)N3CCC2)C1CC1 | 0.03% (inactive) |
| Cc1cc(/C=N/NC(N)=S)c(O)c(/C=N/NC(N)=S)c1 | 181% (active) |
| Cc1ccc(/C=C2\Oc3c(ccc(O)c3CN3CCN(C)CC3)C2=O)cc1 | 0.13% (inactive) |
| CCC(=O)N/C(=N/c1nc(C)cc(C)n1)Nc1ccccc1 | 0.29% (inactive) |
| C=CCN1C(=O)c2cccc3c(N4CCCCC4)ccc(c23)C1=O | 2.88% (inactive) |
| O=C1c2ccccc2-c2onc3c(N4CCN(CCO)CC4)cc(N4CCN(C(=O)c5ccco5)CC4)c1c23 | 0.06% (inactive) |
| O=C1c2cccc3cccc(c23)C(=O)N1CC1CCN(S(=O)(=O)c2ccc(F)cc2)CC1 | 34.6% (active) |
| C=CCOc1ccccc1CNc1cccc(F)c1 | 1.22% (inactive) |
| COc1ccc(N=Cc2c(O)c3ccccc3n2C(C)=O)cc1 | 1.91% (inactive) |
| CC(=O)NN1C(=O)/C(=C\c2ccc(O)cc2)SC1=S | 0.69% (inactive) |
| O=C(O)c1ccc(NC(=S)NC(=O)c2ccc(-c3ccccc3)cc2)cc1 | 9.94% (inactive) |
| O=C(NN1C(=O)/C(=C/c2ccc(O)cc2)SC1=S)c1cccc(O)c1 | 0.01% (inactive) |
| COc1ccccc1N1CCN(c2ccc([N+](=O)[O-])cc2Cl)CC1 | 18.9% (active) |
| CC(Oc1ccc(F)cc1)C(=O)Nc1sc2c(c1C(=O)NCc1cccnc1)CCCC2 (stereo unspecified) | 9.94% (inactive) |
| COc1ccccc1NC(=O)CC(=O)CSc1nnc(-c2ccc(C)cc2)n1-c1ccccc1 | -0.03% (inactive) |
| CCn1c(Cc2ccccc2)nnc1SCC(=O)OC(C)C | 0.3% (inactive) |
| Cc1ccc(SCC(=O)c2sc(-c3ccccc3)nc2C)cc1 | 10.1% (inactive) |
| O=C(Nc1ccc(S(=O)(=O)Nc2ncccn2)cc1)c1nn(Cc2ccccc2)c(=O)c2ccccc12 | 303% (active) |
| C[C@H](CO)N1C[C@H](C)[C@@H](CN(C)S(=O)(=O)c2cccs2)Oc2c(NC(=O)Nc3ccc4c(c3)OCO4)cccc2C1=O | 2.08% (inactive) |
| CCN1/C(=C/c2ccc3cc(C)ccc3[n+]2CC)Sc2ccccc21 | 15.3% (active) |
| O=C(N/N=C/c1ccccc1OC(=O)c1ccc2c(c1)OCO2)c1cccc(F)c1 | 17.8% (active) |
| CN(C)c1ccc(/C=C(\C#N)C(=O)Nc2nc3c(s2)CCN(Cc2ccccc2)C3)cc1 | 0.06% (inactive) |
